Reference: ChEMBL document CHEMBL1135749, “Stereoselective synthesis and antiviral activity of D-2',3'-didehydro-2',3'-dideoxy-2'-fluoro-4'-thionucleosides” (J Med Chem, 2002)
pEC50, pIC50: −log10 of the molar value.

Columns and labels:
CCRF-CEM = assay: Cytotoxicity against CEM cells; type: cell-based; conditions: Homo sapiens
Outline: (§1)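 Uninfected log-phase cells seeded on 10-fold serial drug dilutions: Vero at 5 × 10³, CEM at 2.5 × 10³, and PHA-stimulated PBM at 5 × 10⁴ cells/well. Incubated at 37 °C in 5% CO₂ for 3 days (Vero), 4 days (CEM) or 5 days (PBM). MTT added overnight, then solubilized and read at 570 nm. IC50 by the median effect method.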

[1] = In vitro cytotoxicity against human peripheral blood mononuclear (PBM) cells; type: cell-based; outline: as §1
[2] = Anti-viral activity against HIV-1 in human PBM cells; type: functional, cell-based; conditions: PBMC
Outline: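 PHA-stimulated (2-3 days) human PBM cells from healthy seronegative donors, infected in bulk for 1 h with HIV-1 LAI (100 TCID50/1 × 10⁷ cells flask or 200 TCID50/6 × 10⁵ cells/well). Cells then placed on 10-fold serial compound dilutions in RPMI-1640 with IL-2, 5 days at 37 °C. Supernatant RT activity measured by ³H-TTP incorporation on poly(rA)·oligo(dT). EC50 obtained by the median effect method.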

Vero = assay: Cytotoxicity against Vero cells; type: cell-based; conditions: Chlorocebus sabaeus; outline: as §1
[3] = Antiviral activity against (HIV-1M184V) mutant strain in human PBM cells; type: functional; conditions: PBMC
Outline: (§2)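 Molecular infectious clones HIV-1 xxBru and HIV-1 M184Vpitt used in PHA-stimulated human PBM cells. Bulk 1 h infection at 100 TCID50/1 × 10⁷ cells (flask) or 200 TCID50/6 × 10⁵ cells/well. Cells then exposed to 10-fold serial compound dilutions for 5 days at 37 °C. Read-out was pelleted-virus RT activity with ³H-TTP. EC50 by the median effect method.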

[4] = Antiviral activity against HIV-1xxBRU […] strain in human PBM cells; type: functional; conditions: PBMC; outline: as §2
[5] = molecular target: Adenosine deaminase (Bos taurus) (UniProt P56658); assay: Half life value of the compound

half-life [5] [min]	SMILES	pIC50 (CCRF-CEM)	pIC50 [1]	pEC50 [2]	pIC50 (Vero)	EC90 [3] [µM]	EC90 [4] [µM]
	O=c1nc(O)ccn1[C@@H]1S[C@H](CO)C=C1F	< 4.00	< 4.00	< 4.00	< 4.00		
	Nc1nc2c(ncn2[C@@H]2S[C@H](CO)C=C2F)c(=O)[nH]1	< 4.00	< 4.00	4.09	< 4.00		
	Nc1ccn([C@@H]2S[C@H](CO)C=C2F)c(=O)n1	< 4.00	< 4.00	5.89	< 4.00	125	5
	Nc1nc(F)nc2c1ncn2[C@@H]1S[C@H](CO)C=C1F	5.96	5.82	5.92	5.12		
42	Nc1ncnc2c1ncn2[C@@H]1O[C@H](CO)C=C1F						
	Cc1cn([C@@H]2S[C@H](CO)C=C2F)c(=O)nc1O	< 4.00	< 4.00	4.03	4.28		
	Nc1nc(=O)n([C@@H]2S[C@H](CO)C=C2F)cc1F	< 4.00	< 4.00	4.94	< 4.00		
	O=c1[nH]cnc2c1ncn2[C@@H]1S[C@H](CO)C=C1F	< 4.00	< 4.00	4.36	< 4.00		
0.5	Nc1ncnc2c1ncn2[C@@H]1O[C@H](CO)[C@@H](O)[C@H]1O [ADENOSINE]						
	Nc1ccn([C@@H]2CS[C@H](CO)O2)c(=O)n1 [LAMIVUDINE]					535	0.08
	Cc1cn([C@H]2C[C@H](N=[N+]=[N-])[C@@H](CO)O2)c(=O)[nH]c1=O [ZIDOVUDINE]		< 4.00	8.40		0.003	0.01

SMILES	half-life [5] [min]	pIC50 (CCRF-CEM)	pIC50 [1]	pEC50 [2]	pIC50 (Vero)	EC90 [3] [µM]	EC90 [4] [µM]
Nc1ncnc2c1ncn2[C@@H]1S[C@H](CO)C=C1F	33	< 4.00	< 4.00	5.09	< 4.00		
